In ChEMBL document CHEMBL1148866, “Design and synthesis of beta-methoxyacrylate analogues via click chemistry and biological evaluations” (2007):
Values after ≈ are worked out from the molar mass of the structure shown.

Assays:
Format in all cases: functional
[1] = tested on: Aspergillus flavus; test: Antifungal activity against Aspergillus flavus
Method in brief: (§1)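 MIC determined in 96-well plates. 1-mm diameter mycelial pieces were incubated in Czapek Dox minimal medium across a range of compound concentrations, and the MIC was read from mycelial growth.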

[2] = tested on: Simplicillium lamellicola; test: Antifungal activity against Verticillium lamellicola; method in brief: as §1
[3] = tested on: Alternaria brassicicola; test: Antifungal activity against Alternaria brassicola; method in brief: as §1
[4] = tested on: Radish; test: Effect on growth of Raphanus sativus assessed as length of hypocotyl at 50 ug/mL by seed germination assay
[5] = tested on: Fusarium oxysporum; test: Antifungal activity against Fusarium oxysporum; method in brief: as §1
[6] = tested on: Alternaria brassicae; test: Antifungal activity against Alternaria brassicae; method in brief: as §1

With `CO/C=C(/C(=O)OC)c1cc(Cl)ccc1Cn1cc(-c2ccccc2)nn1` the MIC [1] was over 1500 µg/mL, the MIC [2] was 1500 µg/mL (≈ 3910 µM) and the MIC [3] was 1000 µg/mL (≈ 2610 µM). The Activity [4] was 18.8 mm, the MIC [5] was 1000 µg/mL (≈ 2610 µM) and the MIC [6] was 1000 µg/mL (≈ 2610 µM).

`C#CS(=O)(=O)c1ccc(C)cc1` gave an MIC [1] of 4 µg/mL (≈ 22.2 µM), an MIC [2] of 4 µg/mL (≈ 22.2 µM) and an MIC [3] of 4 µg/mL (≈ 22.2 µM). It also gave an Activity [4] of 56.2 mm, an MIC [5] of 4 µg/mL (≈ 22.2 µM) and an MIC [6] of 4 µg/mL (≈ 22.2 µM).

`CO/C=C(/C(=O)OC)c1cc(Cl)ccc1Cn1cc(S(=O)(=O)c2ccc(C)cc2)nn1` was tested, and the MIC [1] was 500 µg/mL (≈ 1080 µM), the MIC [2] was 500 µg/mL (≈ 1080 µM) and the MIC [3] was 500 µg/mL (≈ 1080 µM). The Activity [4] was 30.7 mm, the MIC [5] was 500 µg/mL (≈ 1080 µM) and the MIC [6] was 400 µg/mL (≈ 866 µM).

In the case of `CO/C=C(/C(=O)OC)c1cc(Cl)ccc1Cn1cc(-c2ccccc2C=O)nn1`, the MIC [1] is reported as 1500 µg/mL (≈ 3640 µM), the MIC [2] is reported as 1000 µg/mL (≈ 2430 µM) and the MIC [3] is reported as 1000 µg/mL (≈ 2430 µM). It also gave an Activity [4] of 25 mm, an MIC [5] of 1000 µg/mL (≈ 2430 µM) and an MIC [6] of 1000 µg/mL (≈ 2430 µM).

`CO/C=C(/C(=O)OC)c1cc(Cl)ccc1Cn1cc(C2=CCCCC2)nn1` was tested, and the MIC [1] was over 1500 µg/mL, the MIC [2] was 1500 µg/mL (≈ 3870 µM) and the MIC [3] was 1000 µg/mL (≈ 2580 µM). The Activity [4] was 14 mm, the MIC [5] was 1500 µg/mL (≈ 3870 µM) and the MIC [6] was 1000 µg/mL (≈ 2580 µM).

With `CO/C=C(/C(=O)OC)c1ccccc1Oc1cc(Oc2ccccc2C#N)ncn1` [AZOXYSTROBIN] the Activity [4] was 2 mm.
